Type in all cases: functional
Test [1] has as its system Escherichia coli. The test can be described thus: Antimicrobial activity against Escherichia coli DH5-alpha with pYW2 expressing KPC2 and TEM1 gene by agar dilution method. The following applies: DH5alpha. The method in brief:
(§1)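 Agar dilution MIC testing run per CLSI (formerly NCCLS) guidelines. Where an agent was combined with clavulanic acid, the clavulanic acid was held at a fixed 4 μg/ml.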
A general note: In agar dilution, organisms are placed on agar that contains the substance at set levels.

The subject of another test is Klebsiella pneumoniae. Description: Antimicrobial activity against carbapenem-resistant Klebsiella pneumoniae ZR01 from patient sputum by agar dilution method. In a few lines:
as §1

For test [2], the system named is Escherichia coli. The test can be described thus: Antimicrobial activity against Escherichia coli DH5-alpha pYW1 transformants expressing KPC2 gene by agar dilution method. The conditions noted are these: DH5alpha. In a few lines:
as §1

Test [3] concerns Escherichia coli. Description: Antimicrobial activity against Escherichia coli DH5-alpha with pGEM-T EASY expressing TEM1 gene by agar dilution method. The following applies: DH5alpha. In a few lines: as §1
Test [4] deals with Escherichia coli. Description: Antimicrobial activity against Escherichia coli DH5alpha by agar dilution method. In a few lines:
as §1

≈ marks a conversion by molar mass, not a printed value.

The values below come from ChEMBL document CHEMBL1142210, “Plasmid-mediated KPC-2 in a Klebsiella pneumoniae isolate from China” (2007).

Consider `C[C@H]1[C@H](NC(=O)/C(=N\OC(C)(C)C(=O)O)c2csc(N)n2)C(=O)N1S(=O)(=O)O` [AZTREONAM], for which the MIC (in general, the smallest concentration in the dilution series that meets the test's criterion for growth inhibition) was 64 µg/mL (≈ 147 µM) in the test with Escherichia coli [1], > 256 µg/mL in the test on Klebsiella pneumoniae and 32 µg/mL (≈ 73.5 µM) with Escherichia coli [2].

In the case of `C[C@@H](O)[C@H]1C(=O)N2C(C(=O)O)=C(SCCNC=N)C[C@H]12` [IMIPENEM ANHYDROUS], the values for the MIC in the test on Escherichia coli [1], in the test on Klebsiella pneumoniae and in the test with Escherichia coli [2] were 8 µg/mL (≈ 26.7 µM), > 32 µg/mL and 4 µg/mL (≈ 13.4 µM), respectively.

Consider `NCC[C@H](O)C(=O)N[C@@H]1C[C@H](N)[C@@H](O[C@H]2O[C@H](CN)[C@@H](O)[C@H](O)[C@H]2O)[C@H](O)[C@H]1O[C@H]1O[C@H](CO)[C@@H](O)[C@H](N)[C@H]1O` [AMIKACIN], for which the MIC is 1 µg/mL (≈ 1.71 µM) against Escherichia coli [3]; 1 µg/mL (≈ 1.71 µM) against Escherichia coli [1]; > 256 µg/mL against Klebsiella pneumoniae; 1 µg/mL (≈ 1.71 µM) against Escherichia coli [4]; 1 µg/mL (≈ 1.71 µM) with Escherichia coli [2].

`CC(C)(O/N=C(\C(=O)N[C@@H]1C(=O)N2C(C(=O)[O-])=C(C[n+]3ccccc3)CS[C@H]12)c1csc(N)n1)C(=O)O` [CEFTAZIDIME]: the MIC was 0.5 µg/mL (≈ 0.915 µM) in the test with Escherichia coli [3]; 32 µg/mL (≈ 58.5 µM) in the test with Escherichia coli [1]; > 256 µg/mL in the test on Klebsiella pneumoniae; 0.25 µg/mL (≈ 0.457 µM) against Escherichia coli [4]; 4 µg/mL (≈ 7.32 µM) against Escherichia coli [2].

As for `CO[C@H]1/C=C/O[C@@]2(C)Oc3c(C)c(O)c4c(O)c(c(/C=N/N5CCN(C)CC5)c(O)c4c3C2=O)NC(=O)/C(C)=C\C=C\[C@H](C)[C@H](O)[C@@H](C)[C@@H](O)[C@@H](C)[C@H](OC(C)=O)[C@@H]1C` [RIFAMPIN], the MIC against Escherichia coli [3], in the test with Escherichia coli [1], against Klebsiella pneumoniae, against Escherichia coli [4] and against Escherichia coli [2] was 16 µg/mL (≈ 19.4 µM) each time.

As to `CO/N=C(\C(=O)N[C@@H]1C(=O)N2C(C(=O)O)=C(COC(C)=O)CS[C@H]12)c1csc(N)n1` [CEFOTAXIME], the MIC was 0.094 µg/mL (≈ 0.206 µM) against Escherichia coli [3]; 32 µg/mL (≈ 70.3 µM) with Escherichia coli [1]; > 256 µg/mL in the test with Klebsiella pneumoniae; 0.094 µg/mL (≈ 0.206 µM) against Escherichia coli [4]; 4 µg/mL (≈ 8.78 µM) against Escherichia coli [2].

Consider `O=C(O)c1cn(C2CC2)c2cc(N3CCNCC3)c(F)cc2c1=O` [CIPROFLOXACIN], for which the MIC with Klebsiella pneumoniae is > 32 µg/mL.

Take `C[C@@H](O)[C@H]1C(=O)N2C(C(=O)O)=C(S[C@@H]3CN[C@H](C(=O)Nc4cccc(C(=O)O)c4)C3)[C@H](C)[C@H]12` [ERTAPENEM]: the MIC was 0.012 µg/mL (≈ 0.0252 µM) with Escherichia coli [3]; 2 µg/mL (≈ 4.21 µM) in the test with Escherichia coli [1]; > 256 µg/mL with Klebsiella pneumoniae; 0.008 µg/mL (≈ 0.0168 µM) in the test with Escherichia coli [4]; 0.5 µg/mL (≈ 1.05 µM) in the test with Escherichia coli [2].

Consider POLYMYXIN B, for which the MIC came to 1 µg/mL with Escherichia coli [3]; 1 µg/mL in the test on Escherichia coli [1]; 2 µg/mL in the test on Klebsiella pneumoniae; 1 µg/mL with Escherichia coli [4]; 1 µg/mL against Escherichia coli [2].

Turning to `C[C@@H](O)[C@H]1C(=O)N2C(C(=O)O)=C(S[C@@H]3CN[C@H](C(=O)N(C)C)C3)[C@H](C)[C@H]12` [MEROPENEM], the minimum inhibitory concentration (MIC) in the test with Escherichia coli [3] was 0.06 µg/mL (≈ 0.156 µM); in the test on Escherichia coli [1] it was 4 µg/mL (≈ 10.4 µM); against Klebsiella pneumoniae it was > 32 µg/mL; against Escherichia coli [4], 0.06 µg/mL (≈ 0.156 µM); in the test on Escherichia coli [2], 4 µg/mL (≈ 10.4 µM).

As to COLISTIN, the MIC with Escherichia coli [3], in the test on Escherichia coli [1], against Klebsiella pneumoniae, against Escherichia coli [4] and against Escherichia coli [2] was 0.5 µg/mL throughout.

With `CO/N=C(\C(=O)N[C@@H]1C(=O)N2C(C(=O)[O-])=C(C[N+]3(C)CCCC3)CS[C@H]12)c1csc(N)n1` [CEFEPIME], the MIC was 0.125 µg/mL (≈ 0.26 µM) against Escherichia coli [3], > 256 µg/mL with Klebsiella pneumoniae, 0.032 µg/mL (≈ 0.0666 µM) against Escherichia coli [4] and 2 µg/mL (≈ 4.16 µM) with Escherichia coli [2].

With `CO/N=C(\C(=O)N[C@@H]1C(=O)N2C(C(=O)O)=C(CSc3nc(=O)c(O)nn3C)CS[C@H]12)c1csc(N)n1` [CEFTRIAXONE], the MIC against Escherichia coli [3] is 0.094 µg/mL (≈ 0.169 µM); in the test with Escherichia coli [1], 64 µg/mL (≈ 115 µM); in the test on Klebsiella pneumoniae it was > 256 µg/mL; in the test with Escherichia coli [4] it was 0.094 µg/mL (≈ 0.169 µM); against Escherichia coli [2], 8 µg/mL (≈ 14.4 µM).
